Data set [1] in a line: Screening of micelle elongation. Conditions: T2 micelles. It counts as physicochemical. In short, it runs like this:
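Drug loaded into T2 micelles at polymer/drug w/w 10/0, 10/1, 10/2, 10/4 and 10/8. Particle size and size distribution followed over time by DLS. Polymer concentration (1.25–80 mg mL⁻¹), temperature (4, 25, 37 °C) and NaCl (up to ≈4%) also varied. Each formulation scored as spherical, sphere+worm mix, worm, or precipitate.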

A short description of data set [2]: Maximal drug solubilization in POx micelles. It counts as physicochemical.
The test system of data set [3] is BRCA1-mutant human breast carcinoma xenograft MDA-MB-436. Nature of the data set: Tumor inhibition, MDA-MB-436 xenograft. Format: in vivo, athymic nude mice. Conditions: 20 mg kg^−1 IV, twice a week, six injections.

As to `CC1(C)CCC(c2ccc(Cl)cc2)=C(CN2CCN(c3ccc(C(=O)NS(=O)(=O)c4ccc(N[C@H](CCN5CCOCC5)CSc5ccccc5)c(S(=O)(=O)C(F)(F)F)c4)cc3)CC2)C1` [ABT-263], in data set [1], the “mass fraction of drug that inhibited elongation” value was ≤ 10%. The maximal solubilization came out at 4 mg/mL in data set [2] (in T2 micelles) and 8 mg/mL in data set [2] (in T3 micelles).
Turning to `O=C(c1cc(Cc2n[nH]c(=O)c3ccccc23)ccc1F)N1CCN(C(=O)C2CC2)CC1` [Olaparib], the “antitumor activity (tumor growth inhibition)” value in data set [3] is reported as “neither the blank spherical micelles nor the free olaparib (20 mg kg^−1) displayed inhibition of the tumor growth”.
In the case of `CC(=O)O[C@H]1C(=O)[C@@]2(C)[C@H]([C@H](OC(=O)c3ccccc3)[C@]3(O)C[C@H](OC(=O)[C@H](O)[C@@H](NC(=O)c4ccccc4)c4ccccc4)C(C)=C1C3(C)C)[C@]1(OC(C)=O)CO[C@@H]1C[C@@H]2O` [Paclitaxel], the “mass fraction of drug that inhibited elongation” value in data set [1] is reported as ≤ 10%.
As to `CS(=O)(=O)c1ccc(C(=O)Nc2ccc(Cl)c(-c3ccccn3)c2)c(Cl)c1` [Vismodegib], the “mass fraction of drug that inhibited elongation” value in data set [1] is given as ≤ 10%. Moreover, the maximal solubilization in data set [2] (in T2 micelles) is 4 mg/mL; in data set [2] (in T3 micelles), 8 mg/mL.
